Rad51 HR inh = Rad51 (human) homologous recombination inhibition; Q06609; hRad51 DNA strand exchange, fluorescence dequenching; inhibition, % at 10 µM; 200,000 tested, 0.085% active; AID 1385;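 active = inhibition above 40% at the single screening dose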;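 also: 0% = DMSO control wells and 100% = blanks with heterologous ssDNA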
Target sequence (Q06609 whole entry, looked up): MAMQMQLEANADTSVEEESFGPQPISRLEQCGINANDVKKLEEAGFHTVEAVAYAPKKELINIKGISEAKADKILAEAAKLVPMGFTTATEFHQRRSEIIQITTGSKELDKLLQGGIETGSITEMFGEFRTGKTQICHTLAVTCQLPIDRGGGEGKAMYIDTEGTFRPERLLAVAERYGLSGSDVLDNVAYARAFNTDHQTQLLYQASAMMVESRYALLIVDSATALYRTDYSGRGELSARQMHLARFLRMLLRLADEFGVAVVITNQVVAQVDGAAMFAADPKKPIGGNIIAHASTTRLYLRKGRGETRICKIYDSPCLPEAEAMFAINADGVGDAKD
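Material: human Rad51–ssDNA filaments; Probe or stimulus: labelled 47-mer dsDNA for strand exchange; Doses: single 10 µM dose; Incubation: 37 °C 15-min filament assembly, 30-min compound preincubation, 15-min exchange; Technique: FRET fluorescence dequenching, excitation 485 nm, emission 520 nm; Measure: Fluorescence-based percent inhibition, control- and blank-normalised; Benchmarks: plate control and blank wells.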
FID counter = fluorescent intercalator displacement, NS3 helicase counter-screen. DNA fluorescent intercalator displacement, fluorescence. inhibition, % at 7.9 µM. 290,000 tested, 0.17% active; in the data active = inhibition above about 37%;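 also: 0% = vehicle and 100% = reference compound; higher means more ethidium bromide displaced from hairpin DNA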
RBBP9 inhibitor = inhibitors of human serine hydrolase RBBP9. O75884. recombinant RBBP9, FP-Rh probe fluorescence polarization. inhibition, % at 7.94 µM. 220,000 tested, 0.2% active;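 active = inhibition above the campaign mean of all tested compounds plus 3 SD, cut at about 14% in these data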;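 also: plate controls were DMSO wells with RBBP9 for no effect and wells lacking RBBP9 protein for full effect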
Target sequence (O75884 whole entry, looked up): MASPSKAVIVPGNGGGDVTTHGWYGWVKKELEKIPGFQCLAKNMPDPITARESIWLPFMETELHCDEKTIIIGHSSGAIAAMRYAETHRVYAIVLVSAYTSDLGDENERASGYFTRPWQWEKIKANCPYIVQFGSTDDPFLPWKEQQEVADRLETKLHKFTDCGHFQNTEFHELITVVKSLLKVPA
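System: RBBP9 protein / Buffer or medium: Tris/NaCl buffer pH 8.0 with 0.1% Pluronic / Probe or stimulus: Serine-hydrolase probe FP-Rh, 375 nM pre-mixing / Dosing: 7.94 µM single dose, 0.794% DMSO / Times: enzyme-compound preincubation 30 min, then probe labeling 45 min, 25 °C / Technique: fluorescence polarization (mP), excitation 525 nm, emission 598 nm / Replication: singlicate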
Wee1 degr inh = human Wee1 degradation inhibition, primary screen; HeLa Luc-Wee1K328M stability, luciferase luminescence; 100% = proteasome inhibitor MG132 effect; reporter increase, % at 5 µM; 220,000 tested, 1.2% active; AID 1321;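 active = activation above the mean of all tested compounds plus 3 SD, set per screening run, cut at about 8.8% in these data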;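 also: cells exposed to compound for 20 h before luminescence read; 0% = DMSO alone and 100% = MG132 at 30 µM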
Active calls of the source: *. An excerpt weighted towards active compounds, which were near 1.2% of everything screened.

`C#CCOCCOCCOCCNc1nc(N2CCN(C(=O)[C@H](CCCCN)n3cc([C@@H](N)CO)nn3)CC2)nc(N2CCN(C(=O)[C@H](Cc3ccc(O)cc3)n3cc([C@@H](N)CC(C)C)nn3)CC2)n1` gave Rad51 HR inh -9, FID counter 54*, RBBP9 inhibitor -5 and Wee1 degr inh -1.
Screening CC(=O)N(c1ccccc1C)C1CCCC1 returned Rad51 HR inh 6, FID counter -3, RBBP9 inhibitor -5 and Wee1 degr inh 0.
Screening O=C(c1ccoc1)N1CCC(CO)(CCc2ccccc2)CC1 returned FID counter -14, RBBP9 inhibitor -9 and Wee1 degr inh 6.
Screening Oc1cccc(-c2nc3ccc4ccccc4c3c3c2CCC3)c1 returned Rad51 HR inh -1, FID counter -10, RBBP9 inhibitor -25 and Wee1 degr inh 9.1*.
Screening O=C(Nc1ccc(S(=O)(=O)N2CCOCC2)cc1)c1cc(-c2ccccc2O)n[nH]1 returned Rad51 HR inh -8, FID counter -6, RBBP9 inhibitor -8 and Wee1 degr inh 10*.
`Nc1ccc2nc(-c3ccc(-c4nc5ccc(N)cc5[nH]4)cc3)[nH]c2c1` gave FID counter 52*.
For CCN(CC)Cc1c(C(=O)N/N=C/c2c(Cl)cccc2Cl)nnn1-c1nonc1N the results were FID counter -7.
COC(=O)c1cc(-c2ccc3c(c2)OCO3)nc2ccccc12 was read as Rad51 HR inh -3, FID counter 1, RBBP9 inhibitor 5 and Wee1 degr inh 1.
For COc1ccc(NS(=O)(=O)c2ccc(N3CCCC3)c(NC(=S)Nc3ccc(SC(F)F)cc3)c2)cc1 the results were Rad51 HR inh 0, FID counter -7, RBBP9 inhibitor -6 and Wee1 degr inh 9.3*.
Screening c1ccc(-c2nnc3sc(-c4ccncc4)nn23)cc1 returned Rad51 HR inh -2, FID counter -2, RBBP9 inhibitor 1 and Wee1 degr inh 1.
Screening COc1ccc(NS(=O)(=O)c2ccc(NC(=O)C(CCSC)NC(N)=O)cc2)cc1 (configuration not stated) returned Rad51 HR inh 42*, FID counter -9, RBBP9 inhibitor -2 and Wee1 degr inh -1.
`COC(=O)CCC(=O)OC1(C)C(=O)C2=CN(C3CC3)C(c3ccc(OC)cc3)=CC2=C(Br)C1=O` (configuration not stated) gave Rad51 HR inh 52*.
For COc1ccc(Br)cc1CNC(=O)CCN1C(=O)COc2ccccc21 the results were Rad51 HR inh 7, FID counter -6, RBBP9 inhibitor -10 and Wee1 degr inh 11*.
`Cc1ccc(S(=O)(=O)NCC(=O)OCC(=O)c2ccc(Cl)s2)cc1` gave FID counter -22.
`c1ccc(CNc2ncnc3c2oc2ccccc23)nc1` gave Rad51 HR inh 9, FID counter -10, RBBP9 inhibitor 0 and Wee1 degr inh 10*.
CC(=O)c1ccc(NC(=O)c2noc3c2CCC3)cc1 was read as Rad51 HR inh -1, FID counter -5, RBBP9 inhibitor -9 and Wee1 degr inh 10*.
For CC(C)Cn1c(=O)c(C(=O)NCc2ccccn2)c(O)c2ccccc21 the results were Rad51 HR inh -2, FID counter -4, RBBP9 inhibitor -15 and Wee1 degr inh 12*.
For O=C1[C@@H]2Cc3c([nH]c4ccccc34)CN2C(=O)CN1CCCCCO the results were FID counter -22.
O=C(Nc1ccc(CN2CCS(=O)(=O)CC2)cc1)c1ccc(C(F)(F)F)cc1 was read as Rad51 HR inh -2, FID counter -15, RBBP9 inhibitor 0 and Wee1 degr inh -2.
COc1ccc(OC)c(CNC(=O)CCN2C(=O)COc3ccccc32)c1 was read as Rad51 HR inh -5, FID counter -11, RBBP9 inhibitor 5 and Wee1 degr inh 0.
Screening CCCCN(C)C(=O)c1cc2cc3cc(OC)ccc3nc2o1 returned Rad51 HR inh 1, FID counter -28, RBBP9 inhibitor -8 and Wee1 degr inh 10*.
CCOC(=O)C1(Cc2ccccc2C(F)(F)F)CCN(C2CCN(C(C)C)CC2)CC1 was read as Rad51 HR inh 7, FID counter 45*, RBBP9 inhibitor -2 and Wee1 degr inh -2.
NC(=O)CC(NC(=O)c1ccccc1)c1ccc(NC2CCCC2)c([N+](=O)[O-])c1 (configuration not stated) was read as Rad51 HR inh 0.
Screening COC(=O)c1ccc(-n2c(C)cc(C(=O)CSc3cccc[n+]3[O-])c2C)cc1 returned Rad51 HR inh 73*, FID counter -35, RBBP9 inhibitor -7 and Wee1 degr inh -1.
Cc1ccc(CNC(=O)CS(=O)Cc2nc(-c3ccccc3F)oc2C)cc1 (configuration not stated) was read as FID counter -59.
CN(C)c1ccc(C(CNC(=O)c2ccccc2F)c2c[nH]c3ccccc23)cc1 (configuration not stated) was read as Rad51 HR inh 2, FID counter -1, RBBP9 inhibitor -4 and Wee1 degr inh 0.
COc1ccc(N(C(=O)c2ccncc2)S(=O)(=O)c2cccs2)cc1 was read as Rad51 HR inh -1, FID counter -6, RBBP9 inhibitor 1 and Wee1 degr inh 9.1*.
For CCOc1cc(/C=C2\C(=O)N(c3cccc(C(=O)O)c3)N=C2C(F)(F)F)ccc1OCC(=O)Nc1ccccc1OC the results were FID counter 43*.
For Cc1cccc(CS(=O)(=O)Cc2ccc(C(=O)NC3CCCC3)o2)c1 the results were FID counter -34.
NC(=O)N(CCC(=O)O)c1ccccc1 was read as FID counter 3, RBBP9 inhibitor -2 and Wee1 degr inh 10*.
Screening COC(=O)c1nnn(Cc2ccccc2)c1N returned Rad51 HR inh 1, FID counter 0, RBBP9 inhibitor -9 and Wee1 degr inh -1.
Cc1ccccc1-c1nc(CS(=O)(=O)CC(=O)NC2CC2)c(C)o1 was read as FID counter -21.
`CCOc1ccc(S(=O)(=O)Nc2ccc(S(=O)(=O)N3CCCC3)cc2)cc1` gave Rad51 HR inh -2, FID counter -17, RBBP9 inhibitor -7 and Wee1 degr inh -2.
